Results published in ChEMBL document CHEMBL1148788 (J Med Chem, 2007).
Values joined by “and” are separate entries in the source; they are usually repeats but may differ in a detail not shown here. Identical values can stand only once. Active and inactive are the calls of the source. No cut-off for these calls is given here.

Assays:
[1] = Displacement of [3H]methyllycaconitine from chimeric alpha-7nAChR D197A mutant/5HT3A receptor in tsA201 cells; assay type: cell-based, Homo sapiens
Summary of the method: (§1)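 tsA-201 cells transiently transfected with 4 µg WT or mutant α7/5-HT3A chimera and assayed 2 days later. Membranes washed twice at 50000g in 50 mM Tris-HCl pH 7.2. Incubated with 0.5 nM [3H]MLA and compound for 2.5 h at room temperature with shaking; nonspecific binding with 5 mM (S)-nicotine. PEI-soaked GF/C filtration, scintillation counting. Ki derived; duplicate, 3–7 experiments.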

tsA201 [2] = assay: Displacement of [3H]methyllycaconitine from chimeric alpha-7nAChR W55A/Y195A mutant /5HT3A receptor in tsA201 cells; assay type: cell-based; details: Homo sapiens; summary of the method: as §1
[3] = Displacement of [3H]methyllycaconitine from chimeric alpha-7nAChR K145R mutant /5HT3A receptor in tsA201 cells; assay type: cell-based, Homo sapiens; summary of the method: as §1
[4] = Antagonist activity at human alpha7nAChR Y93A mutant co-expressed with human Ric3 in tsA201 cells by FMP assay; assay type: functional, cell-based
[5] = Antagonist activity at human alpha7 nAChR W149Y mutant co-expressed with human Ric3 in tsA201 cells by FMP assay; assay type: functional, cell-based
[6] = Antagonist activity at human alpha-7 nAChR Y188A mutant coexpressed with human Ric3 in tsA201 cells by FMP assay; assay type: functional, cell-based
[7] = Antagonist activity at human alpha-7 nAChR Y195A mutant coexpressed with human Ric3 in tsA201 cells by FMP assay; assay type: functional, cell-based
[8] = molecular target: Neuronal acetylcholine receptor; alpha4/beta2 (Rattus norvegicus, UniProt P09483+P12390); assay: Displacement of [3H]epibatidine from rat recombinant alpha-4-beta-2 nAChR in HEK293 cell line; assay type: cell-based
[9] = molecular target: T1, Neuronal acetylcholine receptor; alpha3/beta4 (Rattus norvegicus, UniProt P04757+P12392); assay: Displacement of [3H]epibatidine from recombinant rat alpha-3-beta-4 nAChr in HEK293 cell line; assay type: cell-based
[10] = molecular target: Neuronal acetylcholine receptor; alpha4/beta4 (Rattus norvegicus, UniProt P09483+P12392); assay: Displacement of [3H]epibatidine from recombinant rat alpha-4-beta-4 nAChr in HEK293 cell line; assay type: cell-based
[11] = molecular target: T2, Neuronal acetylcholine receptor subunit alpha-7 (Homo sapiens, UniProt P36544); assay: Displacement of [3H]methyllycaconitine from alpha7 nAChR in tsA201 cells co-expressed with Ric3; assay type: cell-based
Target sequence in this assay (P36544 whole entry): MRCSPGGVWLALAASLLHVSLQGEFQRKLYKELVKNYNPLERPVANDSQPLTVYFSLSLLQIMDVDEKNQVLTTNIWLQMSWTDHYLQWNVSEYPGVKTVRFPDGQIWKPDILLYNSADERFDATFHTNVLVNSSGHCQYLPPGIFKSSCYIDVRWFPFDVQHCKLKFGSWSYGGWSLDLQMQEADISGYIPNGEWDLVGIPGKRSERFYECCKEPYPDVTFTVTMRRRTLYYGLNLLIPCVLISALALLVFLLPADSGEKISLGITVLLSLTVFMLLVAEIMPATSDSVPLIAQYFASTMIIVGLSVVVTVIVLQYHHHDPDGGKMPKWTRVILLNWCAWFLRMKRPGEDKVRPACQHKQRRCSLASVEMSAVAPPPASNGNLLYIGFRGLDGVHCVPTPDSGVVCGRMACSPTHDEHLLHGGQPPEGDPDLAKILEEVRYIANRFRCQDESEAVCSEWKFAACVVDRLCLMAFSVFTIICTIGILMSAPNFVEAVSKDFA

[12] = molecular target: T3, 5-hydroxytryptamine receptor 3A (Homo sapiens, UniProt P46098); assay: Displacement of [3H]GR65630 from human 5HT3A receptor in HEK293 cells; assay type: cell-based
T3 sequence (P46098 whole entry): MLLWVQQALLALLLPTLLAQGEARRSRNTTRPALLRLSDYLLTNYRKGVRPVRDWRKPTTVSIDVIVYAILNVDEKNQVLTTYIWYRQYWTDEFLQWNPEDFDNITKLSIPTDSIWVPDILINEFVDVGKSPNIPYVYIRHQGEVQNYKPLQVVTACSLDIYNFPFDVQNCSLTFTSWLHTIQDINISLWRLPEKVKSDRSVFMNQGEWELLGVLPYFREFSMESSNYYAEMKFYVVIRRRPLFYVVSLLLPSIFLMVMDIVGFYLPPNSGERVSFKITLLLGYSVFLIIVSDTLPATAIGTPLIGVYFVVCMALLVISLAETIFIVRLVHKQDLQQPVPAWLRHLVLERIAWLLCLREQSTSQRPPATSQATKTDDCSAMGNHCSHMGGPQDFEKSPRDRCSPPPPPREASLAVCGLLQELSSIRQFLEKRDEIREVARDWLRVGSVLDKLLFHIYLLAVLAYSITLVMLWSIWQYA

[13] = molecular target: T2, Neuronal acetylcholine receptor subunit alpha-7; assay: Antagonist activity at human alpha-7 nAChR in tsA201 cells coexpressed with Ric3 by FMP assay; assay type: functional, cell-based
Target sequence in this assay (P36544 whole entry): as the sequence (P36544 whole entry) above

[14] = molecular target: T1, Neuronal acetylcholine receptor; alpha3/beta4; assay: Antagonist activity at rat alpha3beta4 nAChR expressed in HEK293 cells by FMP assay; assay type: functional, cell-based, Homo sapiens
[15] = molecular target: T3, 5-hydroxytryptamine receptor 3A; assay: Antagonist activity at human 5HT3A receptor expressed in HEK293 cells by FMP assay; assay type: functional, cell-based
cells = assay type: functional, cell-based; details: Homo sapiens, HEK293
[16] = molecular target: T2, Neuronal acetylcholine receptor subunit alpha-7; assay: Displacement of [3H]methyllycaconitine from chimeric alpha7nAChR/5HT3A in tsA201 cells; assay type: cell-based
Target sequence in this assay (P36544 23-502 limits assumed): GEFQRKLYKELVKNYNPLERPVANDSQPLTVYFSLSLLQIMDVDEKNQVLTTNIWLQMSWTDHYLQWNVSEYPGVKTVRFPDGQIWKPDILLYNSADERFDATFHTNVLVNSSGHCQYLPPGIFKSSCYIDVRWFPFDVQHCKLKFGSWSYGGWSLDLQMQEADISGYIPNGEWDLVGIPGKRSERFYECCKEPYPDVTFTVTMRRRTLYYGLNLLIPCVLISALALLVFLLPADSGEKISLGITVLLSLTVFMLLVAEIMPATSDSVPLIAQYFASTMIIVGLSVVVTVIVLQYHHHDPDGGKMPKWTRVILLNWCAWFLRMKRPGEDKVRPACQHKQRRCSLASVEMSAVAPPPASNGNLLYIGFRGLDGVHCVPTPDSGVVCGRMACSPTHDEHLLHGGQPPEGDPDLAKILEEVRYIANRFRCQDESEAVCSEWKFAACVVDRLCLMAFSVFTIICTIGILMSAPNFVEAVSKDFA

[17] = Displacement of [3H]methyllycaconitine from chimeric alpha-7nAChR W55A mutant /5HT3A receptor in tsA201 cells; assay type: cell-based, Homo sapiens; summary of the method: as §1
[18] = Displacement of [3H]methyllycaconitine from chimeric alpha7nAChR W55Y mutant/5HT3A receptor in tsA201 cells; assay type: cell-based, Homo sapiens; summary of the method: as §1
[19] = Displacement of [3H]methyllycaconitine from chimeric alpha7nAChR R79A mutant/5HT3A receptor R79A mutant in tsA201 cells; assay type: cell-based, Homo sapiens; summary of the method: as §1
tsA201 [20] = assay: Displacement of [3H]methyllycaconitine from chimeric alpha-7nAChR Y93A mutant/5HT3A receptor in tsA201 cells; assay type: cell-based; details: Homo sapiens; summary of the method: as §1
[21] = Displacement of [3H]methyllycaconitine from chimeric alpha7nAChR K145A mutant/5HT3A receptor in tsA201 cells; assay type: cell-based, Homo sapiens; summary of the method: as §1
[22] = Displacement of [3H]methyllycaconitine from chimeric alpha-7nAChR S148A mutant /5HT3A receptor in tsA201 cells; assay type: cell-based, Homo sapiens; summary of the method: as §1
tsA201 [23] = assay: Displacement of [3H]methyllycaconitine from chimeric alpha-7nAChR W149A mutant/5HT3A receptor in tsA201 cells; assay type: cell-based; details: Homo sapiens; summary of the method: as §1
[24] = Displacement of [3H]methyllycaconitine from chimeric alpha-7nAChR S150A mutant/5HT3A receptor in tsA201 cells; assay type: cell-based, Homo sapiens; summary of the method: as §1
[25] = Displacement of [3H]methyllycaconitine from chimeric alpha-7nAChR Y168A mutant/5HT3A receptor in tsA201 cells; assay type: cell-based, Homo sapiens; summary of the method: as §1
tsA201 [26] = assay: Displacement of [3H]methyllycaconitine from chimeric alpha-7nAChR Y188A mutant/5-HT3A receptor in tsA201 cells; assay type: cell-based; details: Homo sapiens; summary of the method: as §1
[27] = Displacement of [3H]methyllycaconitine from chimeric alpha7nAChR Y195A mutant/5HT3A receptor in tsA201 cells; assay type: cell-based, Homo sapiens; summary of the method: as §1
[28] = molecular target: T2, Neuronal acetylcholine receptor subunit alpha-7
Target sequence in this assay (P36544 whole entry): as the sequence (P36544 whole entry) above

T1 sequence (P04757 whole entry): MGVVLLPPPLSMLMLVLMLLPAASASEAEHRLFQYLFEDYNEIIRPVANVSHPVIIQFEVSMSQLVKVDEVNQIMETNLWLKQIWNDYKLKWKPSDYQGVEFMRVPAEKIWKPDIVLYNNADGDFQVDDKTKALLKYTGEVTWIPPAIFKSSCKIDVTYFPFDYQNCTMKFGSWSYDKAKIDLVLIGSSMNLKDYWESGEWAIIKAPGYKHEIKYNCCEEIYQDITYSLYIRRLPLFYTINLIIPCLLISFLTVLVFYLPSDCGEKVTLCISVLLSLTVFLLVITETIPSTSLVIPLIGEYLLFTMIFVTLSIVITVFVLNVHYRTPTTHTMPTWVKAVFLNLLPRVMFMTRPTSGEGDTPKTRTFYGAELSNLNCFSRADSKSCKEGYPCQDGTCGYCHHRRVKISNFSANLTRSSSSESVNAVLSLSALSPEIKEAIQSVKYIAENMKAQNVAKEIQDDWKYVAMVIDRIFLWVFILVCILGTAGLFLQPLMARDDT
T1 sequence (P12392 whole entry): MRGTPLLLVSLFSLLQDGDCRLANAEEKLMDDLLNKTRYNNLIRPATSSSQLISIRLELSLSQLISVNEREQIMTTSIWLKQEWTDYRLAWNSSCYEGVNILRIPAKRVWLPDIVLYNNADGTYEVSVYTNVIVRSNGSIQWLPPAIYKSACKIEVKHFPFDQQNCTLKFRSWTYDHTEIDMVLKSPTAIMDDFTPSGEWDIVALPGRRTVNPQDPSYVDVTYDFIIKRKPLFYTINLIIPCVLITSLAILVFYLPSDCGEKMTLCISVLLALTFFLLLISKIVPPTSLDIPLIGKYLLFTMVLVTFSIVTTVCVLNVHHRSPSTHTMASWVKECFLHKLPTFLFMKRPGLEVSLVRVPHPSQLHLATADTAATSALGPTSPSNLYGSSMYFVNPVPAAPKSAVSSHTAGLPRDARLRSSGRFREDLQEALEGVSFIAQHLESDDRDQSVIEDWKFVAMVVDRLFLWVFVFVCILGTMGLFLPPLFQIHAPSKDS
Neuronal acetylcholine receptor; alpha4/beta2, sequence (P09483 whole entry): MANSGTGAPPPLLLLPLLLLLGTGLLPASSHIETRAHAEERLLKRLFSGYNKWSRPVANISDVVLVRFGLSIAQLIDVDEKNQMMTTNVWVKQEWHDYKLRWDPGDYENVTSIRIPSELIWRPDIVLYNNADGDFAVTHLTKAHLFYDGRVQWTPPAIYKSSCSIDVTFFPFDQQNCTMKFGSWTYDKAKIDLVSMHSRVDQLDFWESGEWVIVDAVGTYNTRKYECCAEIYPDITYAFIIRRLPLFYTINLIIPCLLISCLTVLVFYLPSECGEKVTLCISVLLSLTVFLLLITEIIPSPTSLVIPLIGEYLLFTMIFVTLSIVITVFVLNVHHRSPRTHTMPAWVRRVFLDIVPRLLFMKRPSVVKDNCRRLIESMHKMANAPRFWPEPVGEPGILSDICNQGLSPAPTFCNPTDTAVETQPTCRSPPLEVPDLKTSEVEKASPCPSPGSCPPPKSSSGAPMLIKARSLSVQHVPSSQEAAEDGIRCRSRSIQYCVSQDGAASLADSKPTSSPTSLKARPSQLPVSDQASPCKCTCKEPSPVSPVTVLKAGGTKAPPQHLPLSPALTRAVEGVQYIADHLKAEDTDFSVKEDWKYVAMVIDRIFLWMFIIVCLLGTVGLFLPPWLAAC
Neuronal acetylcholine receptor; alpha4/beta2, sequence (P12390 whole entry): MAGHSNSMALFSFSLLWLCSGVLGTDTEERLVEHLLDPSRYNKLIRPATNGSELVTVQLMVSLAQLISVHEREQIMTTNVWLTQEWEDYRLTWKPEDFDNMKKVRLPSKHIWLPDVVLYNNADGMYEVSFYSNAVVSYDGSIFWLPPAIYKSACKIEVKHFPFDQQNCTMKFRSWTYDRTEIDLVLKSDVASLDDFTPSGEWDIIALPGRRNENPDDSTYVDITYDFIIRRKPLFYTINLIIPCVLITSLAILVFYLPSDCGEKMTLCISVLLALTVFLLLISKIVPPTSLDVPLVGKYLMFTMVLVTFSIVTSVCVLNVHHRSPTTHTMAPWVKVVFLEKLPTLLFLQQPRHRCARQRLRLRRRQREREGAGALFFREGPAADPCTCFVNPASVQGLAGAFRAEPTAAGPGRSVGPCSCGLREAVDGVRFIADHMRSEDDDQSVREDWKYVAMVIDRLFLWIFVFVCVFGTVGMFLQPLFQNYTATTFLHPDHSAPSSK
Neuronal acetylcholine receptor; alpha4/beta4, sequence (P09483 whole entry): as the sequence (P09483 whole entry) above
Neuronal acetylcholine receptor; alpha4/beta4, sequence (P12392 whole entry): as the sequence (P12392 whole entry) above

## O=[N+]([O-])c1ccc(C[N+]23CC[C@@H]4[C@@H]5[C@@H]6[C@@H](OCC=C(C2)[C@@H]6C[C@@H]43)N2c3ccccc3[C@@]34CC[N+]6(Cc7ccc([N+](=O)[O-])cc7)CC7=CCO[C@H]([C@@H]([C@H]23)[C@H]7C[C@@H]46)N5c2ccccc2)cc1.[Br-].[Br-] (some centres not stated)
[1]
  Ki: 31 nM
  pKi: 7.51
tsA201 [2]
  Activity: inactive
[3]
  Ki: 58 nM
  pKi: 7.24
[4]; read-out: IC50
  IC50: 19000 nM
[4]; read-out: pIC50 (converted)
  IC50: 19500 nM
[5]; read-out: IC50
  IC50: 1200 nM
[5]; read-out: pIC50 (converted)
  IC50: 1170 nM
[6]; read-out: IC50
  IC50: 15000 nM
[6]; read-out: pIC50 (converted)
  IC50: 15500 nM
[7]; read-out: IC50
  IC50: 25000 nM
[7]; read-out: pIC50 (converted)
  IC50: 25100 nM
[8]; hek293
  pKi: < 4
[8]; read-out: Ki
  Ki: > 100000 nM
[9]
  Ki: > 100000 nM
[9]; hek293
  pKi: < 4
[10]
  Ki: > 100000 nM
[10]; hek293
  pKi: < 4
[11]; read-out: Ki
  Ki: 29 nM
[11]; read-out: pKi (converted)
  Ki: 31.6 nM
[12]
  Ki: 23000 nM
[13]; read-out: IC50
  IC50: 370 nM
[13]; read-out: pIC50 (converted)
  IC50: 372 nM
[14]; hek293
  pIC50: < 4
[14]; read-out: IC50
  IC50: > 100000 nM
[15]; hek293
  pIC50: < 4
[15]; read-out: IC50
  IC50: > 100000 nM
cells; read-out: IC50
  IC50: > 100000 nM
cells; read-out: pIC50 (converted)
  IC50: > 100000 nM
[16]
  Ki: 18 nM
  pKi: 7.74
[17]
  Ki: 130 nM
  pKi: 6.89
[18]
  Ki: 37 nM
  pKi: 7.43
[19]
  Ki: 32 nM
  pKi: 7.5
tsA201 [20]
  Activity: inactive
[21]
  Ki: 28 nM
  pKi: 7.56
[22]
  Ki: 160 nM
  pKi: 6.8
tsA201 [23]
  Activity: inactive
[24]
  Ki: 35 nM
  pKi: 7.45
[25]
  Ki: 34 nM
  pKi: 7.47
tsA201 [26]
  Activity: inactive
[27]
  Ki: 740 nM
  pKi: 6.13
[28]
  IC50: 360 nM and 363 nM
